Data on 35 molecules can be found in ChEMBL document CHEMBL1128190, “Inhibition of E-selectin-, ICAM-1-, and VCAM-1-mediated cell adhesion by benzo[b]thiophene-, benzofuran-, indole-, and naphthalene-2-carboxamides: identification of PD 144795 as an antiinflammatory agent” (J Med Chem, 1995).

One assay in a line: Cell adhesion measured using the inhibitory concentration against Human umbilical vein endothelial cell (HUVEC) activation, with Na51CrO4 as radioligand at 100 uM. The assay is classed as functional. In short, it runs like this: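 Confluent second-passage HUVEC monolayers were stimulated with TNF-α (200 U/mL) for 4 h with or without compound at 100 μM, then washed. Fresh human neutrophils labelled with Na⁵¹CrO₄ (5 × 10⁵) were added for 30 min at 37 °C. Non-adherent cells were aspirated and adherent cells lysed in NH₄OH; lysates were γ-counted. Results are % inhibition of TNF-stimulated adherence, triplicate. IC50 came from linear regression at 33.3–1.0 μM.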
As a reminder, the inhibition is the relative decrease from the control value, in per cent. `CC(C)Oc1c(C(N)=O)sc2ccccc12` gave an inhibition at 100 µM of 60%. On the same count and under the same terms, as for `CC(C)Oc1c(C(N)=O)oc2ccccc12`, the figure is 20%; as for `Cc1ccc2sc(C(N)=O)c(OC(C)C)c2c1`, 61%; as for `COc1ccc2sc(C(=O)NCC(=O)O)c(OC(C)C)c2c1`, less than 4%. Still for that read-out and setting: as for `CC(C)Oc1c(C(N)=O)sc2ccc(OCc3ccccc3)cc12`, the figure is less than 4%. On the same count and under the same terms, as for `COc1ccc2sc(C(N)=O)c(Sc3ccccc3)c2c1`, the figure is 48%; as for `COc1ccc2sc(C(N)=O)c(OC)c2c1`, 60%; as for `COc1ccc2sc(C(=O)Nc3cccc(C(=O)O)c3)c(OC(C)C)c2c1`, 28%. The molecule `COc1ccc2ccc(C(=O)Nc3ccccc3)c(OC(C)C)c2c1` gave an inhibition at 100 µM of less than 4%. The same measure, in the same setting: as for `CC(C)Oc1c(C(N)=O)sc2ccc([N+](=O)[O-])cc12`, the figure is 40%; as for `COc1ccc2sc(C(=O)Nc3ccccc3)c(OC(C)C)c2c1`, 12%.

For `CC(C)Oc1c(C(N)=O)oc2ccc(Cl)cc12`, 100 µM produced 52% inhibition.

In turn, `COc1ccc2sc(C(N)=O)c(Oc3ccccc3)c2c1` displayed an inhibition at 100 µM of 59%. The same measure, in the same setting: then `COc1ccc2sc(C(=O)Nc3ccccc3C(=O)O)c(OC(C)C)c2c1`, with 35%. Molecule `CC(C)Oc1c(C(N)=O)sc2ccc(N)cc12` had an inhibition at 100 µM of 49%.

As for `CC(C)Sc1c(C(N)=O)sc2ccccc12`, the inhibition at 100 µM stood at 34%. On the same count and under the same terms, then `COc1ccc2sc(C(=O)NCCCCC(=O)O)c(OC(C)C)c2c1`, with 9%.

Regarding `CCNC(=O)c1ccc2ccc(OC)cc2c1OC(C)C`, the inhibition at 100 µM amounted to 73%. The molecule `CC(C)Oc1c(C(N)=O)sc2ccc(Cl)cc12` had an inhibition at 100 µM of 72%. On the same count and under the same terms, then `COc1ccc2sc(C(N)=O)c(SC)c2c1`, with 81%; and `COc1ccc2c(c1)c(OC(C)C)c(C(=O)NCc1ccccc1)[s+]2[O-]` (stereo not given), with 15%. Take `CC(C)Oc1c(C(N)=O)ccc2ccccc12`: the inhibition at 100 µM was less than 4%. The same measure, in the same setting: then `COc1ccc2c(OC(C)C)c(C(N)=O)sc2c1`, with 24%; and `COc1ccc2sc(C(N)=O)c(OCc3ccccc3)c2c1`, with 57%; and `COc1ccc2oc(C(=O)Nc3ccccc3)c(OC(C)C)c2c1`, with less than 4%.

A further assay in a line: The compound was tested for inhibitory activity against E-Selectin mediated cell adhesion in Human umbilical endothelial cell culture, by using HUVEC surface expression assay. Type of assay: functional, cell-based. An outline of the steps:
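Confluent HUVECs were given compound 30 min before TNF-α (140 U/mL final), then incubated 4 h at 37 °C. Unstimulated background was subtracted and results given as % inhibition versus vehicle. IC50 came from linear regression; average of two assays, each in triplicate.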
The term IC50 denotes the midpoint of a concentration-inhibition curve. Low values mean greater potency, high ones weaker potency. Molecule `CC(C)Oc1c(C(N)=O)sc2ccc(O)cc12` displayed an IC50 of 3.3 µM. Take `COc1ccc2oc(C(N)=O)c(OC(C)C)c2c1`: 7.9 µM corresponded to half-maximal inhibition (IC50).

A further assay is described as follows: The compound was tested for cell adhesion by measuring the inhibitory concentration against Human umbilical vein endothelial cell (HUVEC) activation, using calcein-AM as radioligand at 33 uM. Type of assay: functional.
For the molecule `CC(C)Sc1c(C(N)=O)sc2ccc(OCc3ccccc3)cc12`, the inhibition at 33 µM is 24%. For the molecule `CNC(=O)c1sc2ccc(OC)cc2c1SC(C)C`, the inhibition at 33 µM is 61%. On the same count and under the same terms, then `COc1ccc2sc(C(N)=O)c(SCC(=O)O)c2c1`, with 7%; and `COc1ccc2sc(C(N)=O)c(SCCN)c2c1`, with 0%. On the same count and under the same terms, then `COc1ccc2sc(C(=O)NC(C)C)c(SC(C)C)c2c1`, with 22%.

A short description of the next assay: The compound was tested for inhibitory activity against intercellular adhesion molecule (ICAM)-1 mediated cell adhesion in Human aortic endothelial cell culture, by using HAEC surface expression assay at 50 uM. The assay is classed as functional. An outline of the steps: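 Confluent human aortic endothelial cells were incubated with TNF-α (250 U/mL) and compound (0.005% DMSO final) for 18 h. Cells were formalin-fixed and probed with anti-ICAM-1 mAb (2 h, 37 °C), then peroxidase anti-mouse IgG (1 h) and colour reagent (15 min). Read-out was OD414.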
On to `CC(C)Oc1c(C(N)=O)sc2ccc(O)cc12`, for which the inhibition at 50 µM worked out at 91%.

A further assay is described as follows: The compound was tested for cell adhesion by measuring the inhibitory concentration against Human umbilical vein endothelial cell (HUVEC) activation, using Na51CrO4 as radioligand. Type of assay: functional, cell-based.
In the case of `COCn1c(C(N)=O)c(OC(C)C)c2cc(OC)ccc21`, the IC50 amounted to 34 µM. Still for that read-out and setting: then `COc1ccc2sc(C(N)=O)c(SC(C)C)c2c1`, with 12 µM. Same read-out and setting: as for `CC(C)Oc1c(C(N)=O)sc2ccc(O)cc12`, the figure is 6.4 µM; as for `COc1ccc2sc(C(=O)Nc3ccc(C(=O)O)cc3)c(OC(C)C)c2c1`, 50 µM; as for `COc1ccc2oc(C(N)=O)c(OC(C)C)c2c1`, 14 µM.

The next assay is described as follows: The compound was tested for inhibitory activity against intercellular adhesion molecule (ICAM)-1 mediated cell adhesion in Human umbilical endothelial cell culture, by using HUVEC surface expression assay. The assay is classed as functional, cell-based. In short, it runs like this: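 HUVECs were pretreated with compound for 30 min, then stimulated with TNF-α (140 U/mL final) for 4 h at 37 °C. Unstimulated background was subtracted and results given as % inhibition versus vehicle. IC50 came from linear regression; average of two triplicate assays.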
In turn, `CC(C)Oc1c(C(N)=O)sc2ccc(O)cc12` yielded an IC50 of 3.5 µM. That is a single-digit micromolar value. The same measure, in the same setting: as for `COc1ccc2oc(C(N)=O)c(OC(C)C)c2c1`, the figure is 5 µM.
